PMC11017284 (Asian Journal of Pharmaceutical Sciences, 2024)

Tested on: Caco-2 cells
Assay: Caco-2 cellular uptake study
Format: in vitro ADME, human
Conditions: verapamil 50 µg/ml, 1 or 3 h
Outline: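 Caco-2 cells (DMEM, 20% FBS, 37 °C, 5% CO2) seeded at 5 × 10⁴/well and grown 24 h. Test compound as SNEDDS or solution (equivalent CTX 5 µg/ml) given with verapamil 50 µg/ml, 1 or 3 h at 37 °C. Washed three times with ice-cold PBS, sonicated in water (100 W), lysed, spun 13,000 rpm 10 min. CTX by HPLC; handling matched the no-inhibitor uptake arm.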

Change of Caco-2 uptake after adding P-gp inhibitor: no significant difference
Structure (SMILES): CO[C@H]1C(=O)[C@]2(C)[C@@H](OC)C[C@H]3OC[C@@]3(OC(C)=O)[C@H]2[C@H](OC(=O)c2ccccc2)[C@]2(O)C[C@H](OC(=O)[C@H](O)[C@@H](NC(=O)OC(C)(C)C)c3ccccc3)C(C)=C1C2(C)C [CTX, cabazitaxel]
